Test results published in ChEMBL document CHEMBL1139384, “First Cdc7 kinase inhibitors: pyrrolopyridinones as potent and orally active antitumor agents. 2. Lead discovery” (J Med Chem, 2009).
Values after ≈ are worked out from the molar mass of the structure shown.

How the values were obtained:
[1] = biological target: Cell division cycle 7-related protein kinase (Homo sapiens, UniProt O00311); experiment: Inhibition of human Cdc7 assessed as inhibition of rate of phosphorylation of Mcm2 protein
A2780 = experiment: Antiproliferative activity against human A2780 cells after 72 hrs by luciferase based assay; format: functional, cell-based
[2] = biological target: Cyclin-dependent kinase 9 (Homo sapiens, UniProt P50750); experiment: Inhibition of CDK9
[3] = Solubility in pH 7.0 buffer
[4] = Metabolic stability in human hepatocytes expressing CYP3A4 assessed as drug remaining after 1 hr; format: ADME, cell-based, Hepatocyte; settings: read-out: Stability
[5] = Cmax in nu/nu mouse at 10 mg/kg, iv administered as single dose; format: ADME, organism-based; parameters: dose 10 mg/kg, route intravenous; settings: in vivo
Procedure, shortened: (§1)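 Single iv or oral dose in 5% dextrose to overnight-fasted animals. Nu/Nu mice: males, 3 per route, saphenous bleeds to 24 h. Han-Wistar rats: males, 3 per route, jugular bleeds to 24 h. Beagle dogs: 2 per sex, iv and po crossover 2 weeks apart, jugular bleeds to 48 h. Plasma by LC/MS/MS; noncompartmental parameters, AUC by linear trapezoid with extrapolation.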

[6] = AUC (0 to infinity) in nu/nu mouse at 10 mg/kg, iv administered as single dose; format: ADME, organism-based; parameters: dose 10 mg/kg, route intravenous, time infinity; settings: plasma; procedure, shortened: as §1
[7] = Clearance in nu/nu mouse at 10 mg/kg, iv administered as single dose; format: ADME, organism-based; parameters: dose 10 mg/kg, route intravenous; settings: in vivo; procedure, shortened: as §1
[8] = Volume of distribution at steady state in nu/nu mouse at 10 mg/kg, iv administered as single dose; format: ADME, organism-based; parameters: dose 10 mg/kg, route intravenous; settings: in vivo, read-out: Vdss
Procedure, shortened: (§2)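 Overnight-fasted male Nu/Nu mice got a single 10 mg/kg dose in 5% dextrose, iv or po, three mice per route. Saphenous blood was drawn at 0.083 (iv) or 0.25 (po), 0.5, 1, 6 and 24 h. Plasma was assayed by LC/MS/MS and analysed noncompartmentally. Tmax is the observed peak time, Vss = CL·MRT, and F is the ratio of dose-normalized AUC∞ po/iv.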

[9] = Half life in nu/nu mouse at 10 mg/kg, iv administered as single dose; format: ADME, organism-based; parameters: dose 10 mg/kg, route intravenous; settings: in vivo; procedure, shortened: as §1
[10] = Cmax in nu/nu mouse at 10 mg/kg, po administered as single dose; format: ADME, organism-based; parameters: dose 10 mg/kg, route oral; settings: in vivo; procedure, shortened: as §1
[11] = Tmax in nu/nu mouse at 10 mg/kg, po administered as single dose; format: ADME, organism-based; parameters: dose 10 mg/kg, route oral; settings: in vivo; procedure, shortened: as §2
[12] = AUC (0 to infinity) in nu/nu mouse at 10 mg/kg, po administered as single dose; format: ADME, organism-based; parameters: time infinity, dose 10 mg/kg, route oral; settings: plasma; procedure, shortened: as §1
[13] = Half life in nu/nu mouse at 10 mg/kg, po administered as single dose; format: ADME, organism-based; parameters: dose 10 mg/kg, route oral; settings: in vivo; procedure, shortened: as §1
[14] = Oral bioavailability in nu/nu mouse at 10 mg/kg administered as single dose; format: ADME, organism-based; settings: in vivo; procedure, shortened: as §2
Hepatocyte = experiment: Metabolic stability in rat hepatocytes assessed as intrinsic clearance at 1 uM; format: cell-based; settings: Liver

Sequence of Cyclin-dependent kinase 9 (P50750 whole entry): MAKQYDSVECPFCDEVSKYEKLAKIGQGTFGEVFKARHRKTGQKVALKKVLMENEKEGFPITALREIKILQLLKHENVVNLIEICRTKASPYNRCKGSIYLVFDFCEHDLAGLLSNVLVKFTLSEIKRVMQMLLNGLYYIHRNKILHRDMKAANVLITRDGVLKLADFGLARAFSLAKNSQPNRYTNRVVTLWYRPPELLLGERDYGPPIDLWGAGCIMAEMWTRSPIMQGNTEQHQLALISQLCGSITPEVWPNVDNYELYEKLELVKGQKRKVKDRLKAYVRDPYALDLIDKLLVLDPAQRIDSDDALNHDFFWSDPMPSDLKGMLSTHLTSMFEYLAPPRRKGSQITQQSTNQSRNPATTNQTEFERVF
Sequence of Cell division cycle 7-related protein kinase (O00311 whole entry): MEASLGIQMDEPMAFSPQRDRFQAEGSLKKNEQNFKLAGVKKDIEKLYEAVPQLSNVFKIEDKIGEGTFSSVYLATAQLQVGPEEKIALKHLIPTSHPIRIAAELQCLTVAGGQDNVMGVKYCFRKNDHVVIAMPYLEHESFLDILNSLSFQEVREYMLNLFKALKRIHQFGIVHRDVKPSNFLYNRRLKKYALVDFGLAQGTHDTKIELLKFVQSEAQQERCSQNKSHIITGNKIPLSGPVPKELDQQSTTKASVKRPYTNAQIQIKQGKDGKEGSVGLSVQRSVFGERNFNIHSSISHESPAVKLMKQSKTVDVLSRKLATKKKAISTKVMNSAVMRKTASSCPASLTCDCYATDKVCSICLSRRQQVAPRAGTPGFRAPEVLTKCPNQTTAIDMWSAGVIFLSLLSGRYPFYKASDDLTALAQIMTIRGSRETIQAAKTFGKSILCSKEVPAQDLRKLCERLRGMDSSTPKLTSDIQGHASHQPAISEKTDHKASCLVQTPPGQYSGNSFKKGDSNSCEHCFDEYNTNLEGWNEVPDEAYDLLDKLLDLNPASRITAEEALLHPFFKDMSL

Compound	IC50 [1] [µM]	IC50 (A2780; Homo sapiens, A2780, 72 h) [µM]	further results
CCC1(CC)CNC(=O)c2cc(-c3ccncc3)[nH]c21	0.006	0.2	
Nc1nccc(-c2cc3c([nH]2)[C@H](CCF)CNC3=O)n1	0.005	1	IC50 [2]: 0.096 µM
CC(C)CC1Cc2[nH]c(-c3ccncc3)cc2C(=O)N1 (stereo not given)	0.003	0.8	
Nc1nccc(-c2cc3c([nH]2)C(CCC(F)(F)F)CNC3=O)n1 (stereo in doubt; 93-2) [listing 1 of 2 here]	0.011		IC50 [2]: 0.395 µM; solubility [3]: 195 µM (≈ 63.4 µg/mL); remaining at 1 h [4]: 94%; Cmax [5]: 13.6 µM; AUC(0-inf) [6]: 5.3 µM·h; clearance [7]: 5.3 L/h/kg; Vd [8]: 1.5 L/kg; half-life [9]: 54 min; Cmax [10]: 0.8 µM; Tmax [11]: 19.8 min; AUC(0-inf) [12]: 1.7 µM·h; half-life [13]: 102 min; bioavailability [14]: 31%; IC50 (A2780; a2780): 0.3 µM
Nc1nccc(-c2cc3c([nH]2)C(CCC(F)(F)F)CNC3=O)n1 (stereo in doubt; 93-2) [listing 2 of 2 here]			CL (mL.min-1.kg-1) (Hepatocyte): 8.33
O=C1NCC(CCF)c2[nH]c(-c3ccncc3)cc21 (stereo not given)	0.002	0.6	
CCC1CNC(=O)c2cc(-c3ccnc(N)n3)[nH]c21 (stereo in doubt; 86-1) [listing 1 of 2 here]	0.004		IC50 [2]: 0.073 µM; solubility [3]: > 225 µM; remaining at 1 h [4]: 99%; Cmax [5]: 12.6 µM; AUC(0-inf) [6]: 4.9 µM·h; clearance [7]: 7.5 L/h/kg; Vd [8]: 1.5 L/kg; half-life [9]: 12 min; Cmax [10]: 2.7 µM; Tmax [11]: 20.4 min; AUC(0-inf) [12]: 3.6 µM·h; half-life [13]: 78 min; bioavailability [14]: 74%
CC1Cc2[nH]c(-c3ccncc3)cc2C(=O)N1 (stereo not given)	0.013	2.4	
CC(C)CC1Cc2[nH]c(-c3ccnc(N)n3)cc2C(=O)N1 (stereo not given)	0.008	1.6	
Nc1nccc(-c2cc3c([nH]2)C(CCC(F)(F)F)CNC3=O)n1 (stereo in doubt; 93)	0.01		IC50 (A2780; a2780): 0.5 µM
Nc1nccc(-c2cc3c([nH]2)C(CCO)CNC3=O)n1 (stereo not given)	0.004	1.1	
Nc1nccc(-c2cc3c([nH]2)C(C2CCC2)CNC3=O)n1 (stereo in doubt; 88-1)	0.011		IC50 [2]: 0.083 µM; IC50 (A2780; a2780): 1.3 µM
CC(C)C1Cc2[nH]c(-c3ccncc3)cc2C(=O)N1 (stereo not given)	0.006	0.9	
CCC1CNC(=O)c2cc(-c3ccnc(N)n3)[nH]c21 (stereo in doubt; 86-1) [listing 2 of 2 here]			CL (mL.min-1.kg-1) (Hepatocyte): 5
CC1(C)CNC(=O)c2cc(-c3ccncc3)[nH]c21		0.2	
CCC1CNC(=O)c2cc(-c3ccnc(N)n3)[nH]c21 (stereo in doubt; 86-2)	0.005	0.4	IC50 [2]: 0.017 µM
Nc1nccc(-c2cc3c([nH]2)C[C@H](COCc2ccccc2)NC3=O)n1	0.052	3	
CC1CNC(=O)c2cc(-c3ccncc3)[nH]c21 (stereo not given)	0.01	0.6	
Nc1nccc(-c2cc3c([nH]2)C(CCF)CNC3=O)n1 (stereo not given)	0.003	0.6	
O=C1NCC(C2CCC2)c2[nH]c(-c3ccncc3)cc21 (stereo not given)	0.003	0.5	
Nc1nccc(-c2cc3c([nH]2)CC(C2CC2)NC3=O)n1 (stereo not given)	0.011	1.1	
Nc1nccc(-c2cc3c([nH]2)C(C2CCC2)CNC3=O)n1 (stereo in doubt; 88-2)	0.002		IC50 [2]: 0.096 µM; IC50 (A2780; a2780): 0.2 µM

Compound	IC50 [1] [µM]	IC50 (A2780; Homo sapiens, A2780, 72 h) [µM]	further results
CC(C)C1CNC(=O)c2cc(-c3ccnc(N)n3)[nH]c21 (stereo in doubt; 87-2)	0.001		IC50 [2]: 0.073 µM; IC50 (A2780; a2780): 0.6 µM
CCC1(CC)CNC(=O)c2cc(-c3ccnc(N)n3)[nH]c21	0.005	0.2	
CC(C)C1CNC(=O)c2cc(-c3ccnc(N)n3)[nH]c21 (stereo in doubt; 87)	0.004		IC50 (A2780; a2780): 0.4 µM
Nc1nccc(-c2cc3c([nH]2)C(CCOCc2ccccc2)CNC3=O)n1 (stereo not given)	0.007	0.4	
CC(C)C1CNC(=O)c2cc(-c3ccncc3)[nH]c21 (stereo not given)	0.01	0.5	
Nc1nccc(-c2cc3c([nH]2)C(C2CCC2)CNC3=O)n1 (stereo in doubt; 88)	0.005		IC50 (A2780; a2780): 0.3 µM
Nc1nccc(-c2cc3c([nH]2)C(CCCOCc2ccccc2)CNC3=O)n1 (stereo not given)	0.024	2	
CC(C)C1Cc2[nH]c(-c3ccnc(N)n3)cc2C(=O)N1 (stereo not given)	0.012	1.3	
Nc1nccc(-c2cc3c([nH]2)CCNC3=O)n1		1.7	IC50 [2]: 0.029 µM
Nc1nccc(-c2cc3c([nH]2)C(CCCO)CNC3=O)n1 (stereo not given)	0.012	6	
O=C1NCC(c2ccccc2)c2[nH]c(-c3ccncc3)cc21 (stereo not given)	0.02	4	
CC1(C)Cc2[nH]c(-c3ccnc(N)n3)cc2C(=O)N1	0.064	1.8	
CC1(C)Cc2[nH]c(-c3ccncc3)cc2C(=O)N1	0.032	1.2	
CC1CNC(=O)c2cc(-c3ccnc(N)n3)[nH]c21 (stereo not given)	0.006	0.7	
O=C1N[C@@H](COCc2ccccc2)Cc2[nH]c(-c3ccncc3)cc21	0.044	4.8	
O=C1NC(C2CC2)Cc2[nH]c(-c3ccncc3)cc21 (stereo not given)	0.005	1.3	
Nc1nccc(-c2cc3c([nH]2)C(CCC(F)(F)F)CNC3=O)n1 (stereo in doubt; 93-1)	0.012		IC50 [2]: 0.218 µM; IC50 (A2780; a2780): 1 µM
Nc1nccc(-c2cc3c([nH]2)C(c2ccccc2)CNC3=O)n1 (stereo not given)	0.019	3	
CC(C)C1CNC(=O)c2cc(-c3ccnc(N)n3)[nH]c21 (stereo in doubt; 87-1)	0.013		IC50 [2]: 0.031 µM; IC50 (A2780; a2780): 1 µM
CCC1CNC(=O)c2cc(-c3ccncc3)[nH]c21 (stereo not given)	0.002	0.3	
CC1Cc2[nH]c(-c3ccnc(N)n3)cc2C(=O)N1 (stereo not given)		3.9	
CCC1CNC(=O)c2cc(-c3ccnc(N)n3)[nH]c21 (stereo in doubt; 86)	0.005		
